Source: PubChem (Broad Institute)
A selection: hits, their analogues and other compounds. The true share with any hit is near 3.1%.
FGF22 binding – FGF22 (human) thermal shift binding; Q9HCT0; recombinant FGF22 thermal shift, SYPRO orange fluorescence; percent of sucrose octasulfate shift, DMSO zero; activity (Tm shift, normalised), % at 9.99 µM; 340,000 tested, 1.5% active;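 active = mean Tm shift, scaled 0 neutral to 100 positive control, at about 1.3% or above, every replicate too, limit read from the data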
Target sequence (Q9HCT0 whole entry, looked up): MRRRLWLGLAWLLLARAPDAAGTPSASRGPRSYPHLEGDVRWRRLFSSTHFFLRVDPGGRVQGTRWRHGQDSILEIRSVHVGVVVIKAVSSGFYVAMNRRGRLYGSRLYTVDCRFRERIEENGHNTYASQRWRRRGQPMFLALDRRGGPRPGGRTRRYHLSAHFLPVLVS
FN deposition inh – fibronectin deposition inhibition; 350,000 tested, 0.086% active; AID 743247; inhibition, % at 12.6 µM; AH1F fibroblasts, Alexa488-fibronectin deposition fluorescence, overnight;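 active = mean inhibition across replicates of 30% or more, regardless of how many single replicates reach that level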;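 note: positive control wells lacked labelled fibronectin entirely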
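Assay system: AH1F fibroblast monolayer, labelled fibronectin deposition. Amount: 10000 cells per well. Also added: labelled fibronectin 24 nM. Compound: single-point pinned compound. Incubation: cell attachment 1 h, compound and FN exposure overnight. Detection: fluorescence after three HBSS washes, excitation 485 nm, emission 525 nm. Read-out: inhibition of fibronectin deposition signal.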
PGC1a acetyl inh – PGC1a acetylation modulation, inhibitor mode; inhibition, % at 15.6 µM; 350,000 tested, 0.17% active; U2OS PGC1a acetylation, AlphaScreen anti-acetyl-lysine; with virally co-expressed GCN5 acetyltransferase; AID 651687;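 active = every replicate shows inhibition of at least 40%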;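 note: 0% = neutral control wells and 100% = positive control wells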
EWS-Fli inh – EWS/Fli transcriptional activity inhibition. A673 NR0B1-luciferase reporter, viability-normalised. inhibition, % at 12.6 µM. 350,000 tested, 0.67% active;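 active = mean inhibition of at least 50% after viability correction, with every replicate also passing that limit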;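 note: firefly luciferase signal divided by Alamar Blue viability fluorescence both relative to DMSO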
Env fusion inh – blocks HIV Env-driven cell-cell fusion. 360,000 tested, 1.1% active. AID 651610. inhibition, % at 12.3 µM. HeLa-JRFL Env/CEM21 cell fusion, luciferase;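 active = mean replicate inhibition score of at least 50 and every replicate individually at or above 50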;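 note: 0% = plate neutral controls and 100% = maraviroc near 300 nM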
PAX8 reporter – PAX8 transcriptional activity inhibition. RMG-I TPO-luciferase reporter, SteadyGlo, 24 h. inhibition, % at 12.6 µM. 360,000 tested, 1.2% active. AID 652154;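 active = mean replicate inhibition at least 60% with every replicate also reaching 60%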;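 note: luciferase light reporting Pax8 driven TPO promoter activity; plate controls were median of neutral control wells for no effect and mitoxantrone controls for full effect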
Active calls of the source: *; [ ] = dose if it differs, or a comment.

`Cc1ccc(NC(=O)CN(C)C(=O)Cn2ncc(Cl)c(Cl)c2=O)cc1` gave FGF22 binding 0, FN deposition inh 36*, Env fusion inh -53 and PAX8 reporter 93*.
`C[C@@H]1CN([C@H](C)CO)C(=O)c2cc(Br)cnc2O[C@@H]1CN(C)Cc1ccccc1` gave FGF22 binding 0, PGC1a acetyl inh -2, EWS-Fli inh -8 and Env fusion inh 2[16.7 µM].
Screening COc1ccc(C(=O)Nc2ccc(C(=O)NCCc3ccccc3)cc2)cc1 returned FGF22 binding 44*, FN deposition inh -3, EWS-Fli inh -4, Env fusion inh 12 and PAX8 reporter -42.
For N#Cc1ccccc1NC(=O)C1SC(=Nc2ccccc2)C(C(=O)Nc2ccc(Cl)cc2)=C1N (centres undefined) the results were FGF22 binding 0, PGC1a acetyl inh -5, EWS-Fli inh 15, Env fusion inh inconclusive and PAX8 reporter 16.
`CCC(=O)N1CC[C@H]2[C@H](CO)Nc3ccc(C#Cc4ccccc4F)cc3[C@H]21` gave FN deposition inh -1 and PGC1a acetyl inh 4.
`CC(C)CN(C(=O)COC(=O)C12CC3CC(CC(C3)C1)C2)c1c(N)n(Cc2ccccc2)c(=O)[nH]c1=O` gave FGF22 binding 0, FN deposition inh 5, EWS-Fli inh 30, Env fusion inh 70* and PAX8 reporter 3.
O=C(N/N=C/c1ccc2c(c1)OCO2)c1cc(-c2ccc(F)cc2)nc2ccccc12 was read as FGF22 binding 0, FN deposition inh 4, PGC1a acetyl inh inconclusive, EWS-Fli inh -15, Env fusion inh -3 and PAX8 reporter 6.
Screening COc1cccc(-c2ccc([C@H]3[C@@H](CO)N(C(=O)Cc4ccncc4)[C@H]3C#N)cc2)c1 returned FGF22 binding 1, PGC1a acetyl inh -5, EWS-Fli inh 1 and PAX8 reporter 10.
O=C(/C=C/c1cccs1)c1ccc(NC(=O)c2cccc(Br)c2)cc1 was read as FN deposition inh -9, PGC1a acetyl inh 48*, Env fusion inh -1 and PAX8 reporter -128.
`CC(=O)N(c1ccccc1)C1CCCC1` gave FGF22 binding 0, FN deposition inh 2, PGC1a acetyl inh 7, EWS-Fli inh -2, Env fusion inh 17 and PAX8 reporter 3.
For CC(C)NC(=O)N1C[C@@H]2C(c3ccccc3)[C@H](C1)N2CC(F)(F)F (some centres undefined) the results were FN deposition inh 0.
Oc1ccc(Cl)cc1-c1cc(C(F)(F)C(F)F)nc(-c2ccccc2)n1 was read as Env fusion inh 67* and PAX8 reporter 7.
For COc1cccc(-c2ccc3n(c2=O)C[C@@H]2[C@@H](CO)[C@H](C(=O)NCC4CC4)N(C)[C@H]32)c1 the results were FGF22 binding 0, EWS-Fli inh 4 and PAX8 reporter -6.
For Cc1c(Cl)cccc1NC(=O)N1CCCN(c2nc(-c3ccccc3)ns2)CC1 the results were FGF22 binding 0, FN deposition inh 10, PGC1a acetyl inh -2, EWS-Fli inh 22, Env fusion inh 55* and PAX8 reporter 37.
CCCC(=O)NC(c1ccc(N(C)C)cc1)c1ccc2cccnc2c1O (centres undefined) was read as FGF22 binding 0, FN deposition inh 16, PGC1a acetyl inh 3, EWS-Fli inh 36, Env fusion inh -27 and PAX8 reporter 95*.
For Cn1cccc1/C=N/n1c(-c2ccc(Cl)cc2)n[nH]c1=S the results were PGC1a acetyl inh 2.
For CCN1C(=C2C(=O)c3ccccc3C2=O)C=Cc2ccccc21 the results were FN deposition inh -6 and Env fusion inh 18.
`CC1=NN(c2nc(-c3ccc(C)cc3)cs2)C(=O)C1N=Nc1ccc(C(N)=O)cc1` (centres undefined) gave FGF22 binding 0, FN deposition inh 0, PGC1a acetyl inh 12, EWS-Fli inh 55*, Env fusion inh -2 and PAX8 reporter 3.
CNC[C@H]1Oc2c(NS(=O)(=O)c3ccc(OC)cc3)cccc2C(=O)N([C@H](C)CO)C[C@@H]1C was read as FGF22 binding 0, FN deposition inh 0, PGC1a acetyl inh -2, EWS-Fli inh 1, Env fusion inh -7[16.7 µM] and PAX8 reporter -12.
`C[C@H](CO)N1C[C@H](C)[C@H](CN(C)C(=O)Nc2cccc3ccccc23)OCCCC[C@H](C)Oc2ccc(N(C)C)cc2C1=O` gave PGC1a acetyl inh -7, EWS-Fli inh 67*, Env fusion inh 10[16.7 µM] and PAX8 reporter -18.
Cc1ccc(O)c(NC(=O)c2noc3c2CCc2ccccc2-3)c1 was read as FGF22 binding 43*, FN deposition inh -18, PGC1a acetyl inh -2, EWS-Fli inh -92, Env fusion inh -25 and PAX8 reporter -54.
For C[C@@H]1CN([C@@H](C)CO)C(=O)c2cc(NC(=O)Nc3ccc(C(F)(F)F)cc3)ccc2O[C@H]1CN(C)S(=O)(=O)c1ccc(Cl)cc1 the results were FGF22 binding 0, FN deposition inh -3, PGC1a acetyl inh -5, EWS-Fli inh -6 and Env fusion inh 15[16.7 µM].
CC(C)NC(=O)N1[C@@H](CO)[C@@H]2c3ccccc3N(C)C[C@@H]21 was read as FGF22 binding 0, FN deposition inh 5, PGC1a acetyl inh 1, EWS-Fli inh -4 and PAX8 reporter -5.
Screening Cc1ccnc(NC(=O)CN2C(=O)NC(C)(c3ccc4ccccc4c3)C2=O)c1 (centres undefined) returned FGF22 binding -1, FN deposition inh 5, EWS-Fli inh -29, Env fusion inh -3 and PAX8 reporter 7.
Screening COc1ccc(NC(=O)N(C)C[C@H]2Oc3ncc(C#CCN(C)C)cc3C(=O)N([C@@H](C)CO)C[C@@H]2C)cc1 returned FGF22 binding 0, FN deposition inh 3, PGC1a acetyl inh -1, EWS-Fli inh -5, Env fusion inh 1[16.7 µM] and PAX8 reporter 9.
`O=C1N=c2ccccc2=C1c1sc(=S)n(-c2ccc(O)cc2)c1O` gave FGF22 binding 0, FN deposition inh 9, PGC1a acetyl inh -13, EWS-Fli inh 23, Env fusion inh 9 and PAX8 reporter 47.
`COc1ccc(C(=O)Nc2ccc3ccccc3c2)cc1` gave FGF22 binding 0, FN deposition inh -1, PGC1a acetyl inh 5, EWS-Fli inh 61*, Env fusion inh -195 and PAX8 reporter -6.
O=C(N/N=C/c1ccccc1)c1[nH]c2ccc(Br)cc2c1-c1ccccc1 was read as FGF22 binding 0, FN deposition inh -15, EWS-Fli inh 76*, Env fusion inh -157 and PAX8 reporter 13.
